Test results from the RNAGym collection of RNA variant scans (doi:10.1126/science.aae0568).
Fewer inactive variants are shown than the library holds.

B1: tRNA (parent)
chain: GUUCCGUUGGCGUAAUGGUAACGCGUCUCCCUCCUAAGGAGAAGACUGCGGGUUCGAGUCCCGUACGGAACG

Variants of: B1
Test: yeast fitness relative to wild type (ratio to wild type); higher = fitter; tRNA-Arg(CCU), competitive growth, 37 C, YPD
In short: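 Variants of the tRNA-Arg(CCU) gene, chemically synthesised with a 3% per-site mutation rate at 69 sites, were placed at the native genomic locus in Saccharomyces cerevisiae. The pooled strains were competed in YPD at 37°C for 24 hours in six parallel replicates. Gene amplicons from the start population and from each end population were read by 100-nucleotide paired-end sequencing. Darwinian fitness relative to wild type came from changes in genotype frequencies; genotypes needed ≥ 100 starting reads, and estimates < 0.5 were set to 0.5.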
With A14G U26C U28A A65U the yeast fitness was ≤ 0.5.
For C4U G10C C31G G50C C66U, the yeast fitness was ≤ 0.5.
U2G C33G G39C C55U gave a yeast fitness of 0.523.
Variant C29U A40C C66U has a yeast fitness of 0.642.
With A21U C34U A42U U64A G68U the yeast fitness was 0.659.
Work on C4U A42G A65U yielded a yeast fitness of 0.611.
Work on G9A A57U A65U yielded a yeast fitness of 0.532.
With A40G C61G U64C the yeast fitness was ≤ 0.5.
In the case of U7A C60G G67C, the yeast fitness is reported as ≤ 0.5.
With C22A G52C the yeast fitness was 0.665.
Variant C4G G44C has a yeast fitness of 0.826.
For C49U G51C, the yeast fitness was 0.756.
For U7C G63A, the yeast fitness was 0.856.
G6A U47A gave a yeast fitness of 0.692.
With C29U A37C C55A G58A the yeast fitness was ≤ 0.5.
G17C C49U showed a yeast fitness of 0.768.
Work on A36G C66A yielded a yeast fitness of 0.683.
In the case of A43U C60G U64A, the yeast fitness is reported as 0.679.
For G38C G41C C61U A70G, the yeast fitness was ≤ 0.5.
In the case of U2A C27G A36G, the yeast fitness is reported as ≤ 0.5.
With G12A A40C C55A the yeast fitness was ≤ 0.5.
In the case of G44A U64C, the yeast fitness is reported as 0.935.
Variant G6C G18A G23A C30U C33U A65G has a yeast fitness of 0.536.
With U28A C34U the yeast fitness was 0.553.
For A15C A65U G67U, the yeast fitness was ≤ 0.5.
For C5A G18A C30U G48C, the yeast fitness was ≤ 0.5.
In the case of G10C C29A A40U C55G, the yeast fitness is reported as ≤ 0.5.
In the case of U7A A20C U59A A65C, the yeast fitness is reported as 0.662.
C4U C22U C34A gave a yeast fitness of 0.548.
Work on G41A C49G A65G yielded a yeast fitness of 0.546.
G51C G67U gave a yeast fitness of 0.504.
For C5G A20U C46A A57U, the yeast fitness was ≤ 0.5.
For C30A C55G A57C C62G G68C, the yeast fitness was 0.513.
With A43G C46G U53C G56C the yeast fitness was ≤ 0.5.
A20G U54A showed a yeast fitness of 0.681.
In the case of U7A U35C G41C A70U, the yeast fitness is reported as ≤ 0.5.
U7A C27U A69U showed a yeast fitness of 0.691.
In the case of G9C U54G A70C, the yeast fitness is reported as 0.545.
Work on C5U G18C yielded a yeast fitness of 0.721.
In the case of G9C G56A, the yeast fitness is reported as 0.863.
C5G A21G U64C gave a yeast fitness of 0.723.
In the case of U3G A36G A43G, the yeast fitness is reported as 0.735.
Variant A14G G25A C30A G52C has a yeast fitness of 0.548.
With C5U G44C G63C the yeast fitness was 0.686.
With A45C A65G the yeast fitness was 0.993.
In the case of G38A C49A A70U, the yeast fitness is reported as 0.729.
For C29G G44A U64G, the yeast fitness was ≤ 0.5.
In the case of C27G C31A C60G, the yeast fitness is reported as ≤ 0.5.
In the case of C5U G51C G56C A69U, the yeast fitness is reported as ≤ 0.5.
U26G A36G G68A A69G showed a yeast fitness of 0.626.
With U16A U28G U47G U54A the yeast fitness was 0.56.
For U2C A21C A42U U54A, the yeast fitness was ≤ 0.5.
In the case of U32A C33A A43U C62U, the yeast fitness is reported as ≤ 0.5.
With C4G C11G U26A U54A C60U the yeast fitness was ≤ 0.5.
For A20G C60G A69C, the yeast fitness was ≤ 0.5.
Work on G6A A20U C49U yielded a yeast fitness of 0.542.
For U2A A15C C30G, the yeast fitness was ≤ 0.5.
With C55U G56A the yeast fitness was 0.735.
With G9C C34G G52A G56A the yeast fitness was ≤ 0.5.
Work on G18A U19C C22G C24A G39C A45C yielded a yeast fitness of 0.619.
C34A U54C gave a yeast fitness of 0.566.
For C4G A21G C24G C34U U53C C55G C62A, the yeast fitness was ≤ 0.5.
For C33G G41C A43C C61U C66U, the yeast fitness was ≤ 0.5.
Variant U2A U7C G25A A36U C60A C62G has a yeast fitness of 0.58.
For U2C A20U C34G A42G A43U A65G, the yeast fitness was ≤ 0.5.
With C11A U16C G18C A45C A57C G68C A69G the yeast fitness was ≤ 0.5.
U2A U19A A20C U26A gave a yeast fitness of 0.578.
Variant C4U C22G U35C has a yeast fitness of 0.641.
U13G A45U A70C showed a yeast fitness of 0.649.
For G44C C62G G68A, the yeast fitness was ≤ 0.5.
In the case of C5A C22A, the yeast fitness is reported as 0.831.
With C4A C5G A20G A57U G68U the yeast fitness was ≤ 0.5.
A20U C66U showed a yeast fitness of 0.8.
In the case of C11U C29A A57U C62U, the yeast fitness is reported as ≤ 0.5.
With U16G G44A G56A the yeast fitness was 0.663.
In the case of U2C C66A A69C, the yeast fitness is reported as ≤ 0.5.
With C5G A14U G38C G39C C61U the yeast fitness was ≤ 0.5.
For C5G A20G C22G C29G G63C A69U, the yeast fitness was 0.527.
In the case of U13C C29U C31U U54G A65U G67A, the yeast fitness is reported as ≤ 0.5.
Variant G50C U53C C55U has a yeast fitness of 0.528.
For C29U C31G C34G A37C C46A G50A A57U C66U, the yeast fitness was ≤ 0.5.
For C24U A69C A70C, the yeast fitness was 0.536.
U16A C55A A70U gave a yeast fitness of 0.542.
In the case of C29A C61G A70U, the yeast fitness is reported as ≤ 0.5.
G17C C22G A36C G39A A42G G63C gave a yeast fitness of 0.842.
In the case of G10C A15G C31A C33U A40C G44C G48U C49G, the yeast fitness is reported as ≤ 0.5.
In the case of G10A C55G C60A C66A A69U, the yeast fitness is reported as ≤ 0.5.
C11G C29A A43C gave a yeast fitness of 0.572.
With C29G U47A U59A A69G the yeast fitness was ≤ 0.5.
Work on G44A A57C yielded a yeast fitness of 0.654.
For U26A A40G C62U, the yeast fitness was 0.567.
For C5U A14U C31G U59A C61U, the yeast fitness was ≤ 0.5.
In the case of C29G A65U, the yeast fitness is reported as 0.579.
For G10A U19A G44C U54G C55U, the yeast fitness was ≤ 0.5.
With C33G G41C G56C G58A U59C G63C A65U the yeast fitness was ≤ 0.5.
Work on G12U A36G A65C yielded a yeast fitness of 0.561.
With G6A G9C A21C C30U A45U the yeast fitness was ≤ 0.5.
G10A G44A U54C C61U A69C gave a yeast fitness of 0.638.
With C11A U16A C30G G44C C61A the yeast fitness was ≤ 0.5.
With C11U C27G A42C G68A the yeast fitness was ≤ 0.5.
In the case of C5U G6C A14G, the yeast fitness is reported as ≤ 0.5.
With C46U G56A A70G the yeast fitness was 0.697.
Work on U2C G68A yielded a yeast fitness of 0.762.
U32A U64A A65U showed a yeast fitness of 0.961.
G25A C30U A43G G52A showed a yeast fitness of 0.701.
C5G A21G C27G C34G A43C C46G A70G gave a yeast fitness of 0.561.
With G23C C24G C33G A40U C49A the yeast fitness was ≤ 0.5.
Variant U28C A45G C66U has a yeast fitness of 0.72.
For U2G G6A G23A C29G G50U C55A, the yeast fitness was ≤ 0.5.
In the case of U19C A37C, the yeast fitness is reported as 0.658.
With A14G A21C C30G C55G C66U G67A the yeast fitness was ≤ 0.5.
For A20C C34U A40G A57C G67C, the yeast fitness was ≤ 0.5.
Variant G44C C61U has a yeast fitness of 0.718.
For C5G C22U C27U A36G A69C, the yeast fitness was ≤ 0.5.
Variant U2G C5A C55G has a yeast fitness of 0.561.
Work on C49G G68A yielded a yeast fitness of 0.953.
With G41C G50A the yeast fitness was 0.703.
For U7C G10C C46U G63C, the yeast fitness was ≤ 0.5.
With C4U U7G C34G C55U the yeast fitness was 0.563.
Variant U8G C33U A57C U64C A70G has a yeast fitness of 0.511.
With C5A G6C G68U the yeast fitness was ≤ 0.5.
For A65G G67A, the yeast fitness was 1.03.
With C4G G9C C22A A70C the yeast fitness was ≤ 0.5.
Work on C24A C27U U54C U59C yielded a yeast fitness of 0.551.
With U16A C55U C61G A65G the yeast fitness was ≤ 0.5.
U16C C22G U53A gave a yeast fitness of 0.544.
In the case of C27U U54A, the yeast fitness is reported as 0.543.
For A37U U47A C62U, the yeast fitness was 0.531.
With U2G C46A G58C C62U the yeast fitness was ≤ 0.5.
Variant A15G C34U C49A has a yeast fitness of 0.6.
For G9A A20G C49U, the yeast fitness was 0.847.
With U28C C33U C49G the yeast fitness was ≤ 0.5.
With A21C C34U U35C the yeast fitness was ≤ 0.5.
In the case of A15C U28C, the yeast fitness is reported as 0.737.
C24G G56C U59A C60G C62G A70C showed a yeast fitness of 0.617.
For G17A C33G, the yeast fitness was ≤ 0.5.
In the case of C27G A36G A40G A69U, the yeast fitness is reported as ≤ 0.5.
A20C A36G C55U gave a yeast fitness of 0.556.
With U2G U13C A21G U35A C55U A65G the yeast fitness was ≤ 0.5.
With C27A C31G A45C C55U the yeast fitness was ≤ 0.5.
For U7A A37C A43C A65G, the yeast fitness was ≤ 0.5.
A40G A45U G56A gave a yeast fitness of 0.601.
For U3C U8C C11A C31A G68C, the yeast fitness was ≤ 0.5.
With U7G G38C C60G the yeast fitness was ≤ 0.5.
With A40G U54A the yeast fitness was 0.551.
U2A A20C G68U showed a yeast fitness of 1.01.
Work on U47C G68A yielded a yeast fitness of 0.876.
In the case of C34G A45U G68C, the yeast fitness is reported as 0.578.
Work on G9A U28A G41C A65C G67C yielded a yeast fitness of 0.579.
In the case of C4U C24G C55G U64A, the yeast fitness is reported as ≤ 0.5.
For C27G G48C, the yeast fitness was 0.632.
With A15U U19C G38C the yeast fitness was 0.589.
For U3C U8A A15C C31G C49U A57U, the yeast fitness was 0.609.
U3A C11U A69U gave a yeast fitness of 0.627.
In the case of U3C C30U G38A G44C U54A, the yeast fitness is reported as ≤ 0.5.
U2G A42C U47A showed a yeast fitness of 0.573.
For A40C A57U C60G C66G, the yeast fitness was ≤ 0.5.
In the case of C5G A37G C46G C61A, the yeast fitness is reported as ≤ 0.5.
For U8A C22U U59A, the yeast fitness was ≤ 0.5.
In the case of G12C G41A A65C, the yeast fitness is reported as ≤ 0.5.
C27U C60U C66U gave a yeast fitness of 0.695.
For C11U A15G C46A, the yeast fitness was 0.915.
In the case of U3G A14U C29U A37G G51A, the yeast fitness is reported as ≤ 0.5.
With U2G A14G C62G A70U the yeast fitness was ≤ 0.5.
For A15G G39A C49U, the yeast fitness was 0.679.
C33A G48C A69G showed a yeast fitness of 0.684.
In the case of C29G A70G, the yeast fitness is reported as 0.548.
